Reference: ChEMBL document CHEMBL5390300, “Tuning the Reactivity of Nuclear Factor Erythroid 2-Related Factor 2 (Nrf2) Activators for Optimal in Vivo Efficacy” (ACS Med Chem Lett, 2023)
Counter-ions that a name gives are not always drawn. Blank lines part the entries; values can stand above or below the molecule they belong to. Calls of active or inactive are those of the source. No cut-off for these calls is given here.

How the values were obtained:
[1] = biological target: T1, Nuclear factor erythroid 2-related factor 2 (Homo sapiens, UniProt Q16236); assay: Activation of Nrf2 in human PathHunter U2OS Keap1-Nrf2 cells assessed as Nrf2 nuclear translocation by chemiluminescent assay; type: cell-based
T1 sequence (Q16236 whole entry): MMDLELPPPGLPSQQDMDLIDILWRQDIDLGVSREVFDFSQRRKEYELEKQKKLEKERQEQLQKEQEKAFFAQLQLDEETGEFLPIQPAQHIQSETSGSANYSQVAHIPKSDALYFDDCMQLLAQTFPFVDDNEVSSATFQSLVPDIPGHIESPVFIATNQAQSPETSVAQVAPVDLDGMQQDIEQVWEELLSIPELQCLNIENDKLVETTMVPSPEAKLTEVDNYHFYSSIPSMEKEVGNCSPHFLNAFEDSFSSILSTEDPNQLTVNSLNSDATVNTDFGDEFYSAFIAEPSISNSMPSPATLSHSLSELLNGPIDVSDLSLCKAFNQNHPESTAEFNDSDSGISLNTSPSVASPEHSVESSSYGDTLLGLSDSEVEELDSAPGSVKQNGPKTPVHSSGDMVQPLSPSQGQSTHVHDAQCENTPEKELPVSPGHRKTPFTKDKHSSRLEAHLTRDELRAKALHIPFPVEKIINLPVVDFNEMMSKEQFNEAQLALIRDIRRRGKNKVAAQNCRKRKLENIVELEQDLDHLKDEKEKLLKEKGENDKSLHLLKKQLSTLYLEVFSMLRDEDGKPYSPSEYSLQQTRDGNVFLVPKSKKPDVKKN

[2] = tested on: THP-1; assay: Inhibition of LPS-induced IL-23 production in IFN-gamma primed human THP-1 cells preincubated for 1 hr followed by LPS stimulation for 18 hrs by sandwich ELISA; type: functional, cell-based
[3] = biological target: T2, Voltage-gated inwardly rectifying potassium channel KCNH2 (Homo sapiens, UniProt Q12809); assay: Inhibition of hERG assessed as inhibition of channel current at 60 uM by manual patch clamp analysis; type: toxicity
[4] = Mutagenicity in Salmonella typhimurium by Ames test; type: toxicity; settings: salmonella enterica subsp. enterica serovar typhimurium
[5] = biological target: T3, Adenosine receptor A3 (Homo sapiens) (UniProt P0DMS8); assay: Inhibition of adenosine A3 receptor (unknown origin) at 500 uM relative to control
T3 sequence (whole entry): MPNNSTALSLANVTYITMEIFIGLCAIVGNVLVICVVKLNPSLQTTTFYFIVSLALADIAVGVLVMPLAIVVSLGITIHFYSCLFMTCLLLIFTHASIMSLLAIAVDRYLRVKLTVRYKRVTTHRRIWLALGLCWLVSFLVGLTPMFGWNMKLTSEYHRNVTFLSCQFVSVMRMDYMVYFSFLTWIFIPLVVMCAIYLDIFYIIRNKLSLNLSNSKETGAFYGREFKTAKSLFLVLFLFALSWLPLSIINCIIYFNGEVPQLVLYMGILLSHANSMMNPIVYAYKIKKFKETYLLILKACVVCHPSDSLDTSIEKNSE

[6] = biological target: 5-hydroxytryptamine receptor 2B (Homo sapiens) (UniProt P41595); assay: Inhibition of 5-HT2B receptor (unknown origin) at 500 uM relative to control
[7] = tested on: Mus musculus; assay: Antiinflammatory activity against MOG35-55 induced experimental autoimmune encephalomyelitis C57BL/6 mouse model assessed as reduction in clinical score at 30 mg/kg, po BID and measured for 28 days; type: functional
How it was run: (§1)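 EAE was induced in mice by immunization with myelin oligodendrocyte glycoprotein (MOG). Compounds were dosed twice daily (BID), with DMF dosed BID as control. Clinical scores were followed over the study and reported as mean with SEM. Efficacy is expressed as % reduction in clinical score.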

[8] = biological target: Kelch-like ECH-associated protein 1 (Homo sapiens) (UniProt Q14145); assay: Binding affinity to human Keap1 assessed as cysteine labeling at 30 uM incubated for 2 hrs by LC-MS/MS analysis
[9] = tested on: Mus musculus; assay: Antiinflammatory activity against MOG35-55 induced experimental autoimmune encephalomyelitis C57BL/6 mouse model assessed as reduction in clinical score at 10 mg/kg, po BID and measured for 28 days; type: functional; settings: C57BL/6, 672 h, time 28 day; how it was run: as §1
[10] = biological target: T2, Voltage-gated inwardly rectifying potassium channel KCNH2; assay: Inhibition of hERG assessed as inhibition of channel current at 200 uM by manual patch clamp analysis; type: toxicity
[11] = Metabolic stability of the compound in mouse plasma; type: ADME, cell-free
[12] = biological target: T2, Voltage-gated inwardly rectifying potassium channel KCNH2; assay: Inhibition of hERG assessed as inhibition of channel current at 180 uM by manual patch clamp analysis; type: toxicity
[13] = tested on: Mus musculus; assay: Antiinflammatory activity against MOG35-55 induced experimental autoimmune encephalomyelitis C57BL/6 mouse model assessed as reduction in clinical score at 60 mg/kg, po BID and measured for 28 days; type: functional; settings: C57BL/6, 672 h, time 28 day; how it was run: as §1
[14] = tested on: Mus musculus; assay: Increase in Nrf2 level in thymus of MOG35-55 induced experimental autoimmune encephalomyelitis C57BL/6 mouse model at 60 to 90 mg/kg, po measured for 8 hrs; type: functional, organism-based; settings: dose 60-90 mg/kg
How it was run: (§2)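 After the EAE study, mouse thymus was analysed for Nrf2 levels by Western blot, following BID dosing at 60 and 90 mg/kg, or at 75 mg/kg for the DMF control. Nrf2 increase was assessed over an 8 h period.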

[15] = biological target: T4, Nuclear factor erythroid 2-related factor 2 (Homo sapiens) (UniProt Q16236); assay: Activation of Nrf2 in human THP-1 cells assessed as increase in cellular Nrf2 level at 0.08 to 10 uM by western blot analysis; type: cell-based; settings: filed as activator, dose 0.08-10 µM
T4 sequence (whole entry): T1 sequence (Q16236 whole entry)
How it was run: (§3)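 THP-1 cells were exposed to a range of compound concentrations. Cellular Nrf2 and HO-1 expression were detected by Western blot.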

[16] = tested on: Mus musculus; assay: Antiinflammatory activity against MOG35-55 induced experimental autoimmune encephalomyelitis C57BL/6 mouse model assessed as reduction in clinical score at 75 mg/kg, po BID and measured for 28 days; type: functional; settings: C57BL/6, 672 h, time 28 day; how it was run: as §1
[17] = tested on: Mus musculus; assay: Increase in Nrf2 level in thymus of MOG35-55 induced experimental autoimmune encephalomyelitis C57BL/6 mouse model at 75 mg/kg, po measured for 8 hrs; type: functional, organism-based; how it was run: as §2
[18] = biological target: T4, Nuclear factor erythroid 2-related factor 2 (Homo sapiens); assay: Activation of Nrf2 in human THP-1 cells assessed as increase in HO-1 expression at 0.08 to 10 uM by western blot analysis; type: cell-based; settings: filed as activator, dose 0.08-10 µM; how it was run: as §3

T2 sequence (Q12809 whole entry): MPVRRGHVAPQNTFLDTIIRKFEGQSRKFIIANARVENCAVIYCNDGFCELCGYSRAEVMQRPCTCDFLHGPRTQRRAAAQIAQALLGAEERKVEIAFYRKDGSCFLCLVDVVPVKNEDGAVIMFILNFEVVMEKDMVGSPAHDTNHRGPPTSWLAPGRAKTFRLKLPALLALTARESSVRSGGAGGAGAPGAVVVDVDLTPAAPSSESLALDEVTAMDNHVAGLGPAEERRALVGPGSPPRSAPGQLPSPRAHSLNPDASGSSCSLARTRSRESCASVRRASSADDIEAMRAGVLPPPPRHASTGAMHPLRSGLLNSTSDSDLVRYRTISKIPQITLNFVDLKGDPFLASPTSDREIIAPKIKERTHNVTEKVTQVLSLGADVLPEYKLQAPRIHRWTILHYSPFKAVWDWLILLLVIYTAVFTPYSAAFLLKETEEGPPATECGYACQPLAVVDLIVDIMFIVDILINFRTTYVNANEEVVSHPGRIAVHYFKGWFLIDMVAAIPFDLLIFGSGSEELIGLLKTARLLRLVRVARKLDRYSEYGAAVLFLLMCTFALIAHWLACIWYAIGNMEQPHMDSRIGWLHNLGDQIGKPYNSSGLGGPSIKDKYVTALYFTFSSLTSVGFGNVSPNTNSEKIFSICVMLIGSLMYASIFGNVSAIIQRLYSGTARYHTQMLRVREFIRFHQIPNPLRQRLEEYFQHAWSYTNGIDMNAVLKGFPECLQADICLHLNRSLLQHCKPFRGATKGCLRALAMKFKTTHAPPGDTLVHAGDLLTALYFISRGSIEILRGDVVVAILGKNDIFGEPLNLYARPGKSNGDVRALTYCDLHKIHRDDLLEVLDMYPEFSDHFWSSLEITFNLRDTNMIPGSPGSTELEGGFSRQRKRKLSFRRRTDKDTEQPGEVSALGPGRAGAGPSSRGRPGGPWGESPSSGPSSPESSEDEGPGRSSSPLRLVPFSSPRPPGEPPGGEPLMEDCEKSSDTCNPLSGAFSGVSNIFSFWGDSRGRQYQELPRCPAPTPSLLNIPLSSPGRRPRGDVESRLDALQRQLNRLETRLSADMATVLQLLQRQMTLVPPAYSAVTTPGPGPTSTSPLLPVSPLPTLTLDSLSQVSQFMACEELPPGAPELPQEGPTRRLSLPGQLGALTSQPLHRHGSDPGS
5-hydroxytryptamine receptor 2B (Homo sapiens), sequence (P41595 whole entry): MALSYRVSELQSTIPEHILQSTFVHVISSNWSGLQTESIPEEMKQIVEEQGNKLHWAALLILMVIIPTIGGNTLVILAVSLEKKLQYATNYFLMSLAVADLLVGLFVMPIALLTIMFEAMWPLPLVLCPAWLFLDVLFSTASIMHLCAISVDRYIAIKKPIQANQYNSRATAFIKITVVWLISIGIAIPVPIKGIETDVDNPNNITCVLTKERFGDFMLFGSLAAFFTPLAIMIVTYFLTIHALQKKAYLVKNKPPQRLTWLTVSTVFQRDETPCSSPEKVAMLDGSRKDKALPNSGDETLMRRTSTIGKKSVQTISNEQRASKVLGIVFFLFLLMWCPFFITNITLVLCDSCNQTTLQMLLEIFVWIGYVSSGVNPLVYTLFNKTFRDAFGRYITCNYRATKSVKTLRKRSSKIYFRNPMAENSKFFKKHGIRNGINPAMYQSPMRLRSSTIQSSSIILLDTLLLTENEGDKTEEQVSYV
Kelch-like ECH-associated protein 1 (Homo sapiens), sequence (Q14145 whole entry): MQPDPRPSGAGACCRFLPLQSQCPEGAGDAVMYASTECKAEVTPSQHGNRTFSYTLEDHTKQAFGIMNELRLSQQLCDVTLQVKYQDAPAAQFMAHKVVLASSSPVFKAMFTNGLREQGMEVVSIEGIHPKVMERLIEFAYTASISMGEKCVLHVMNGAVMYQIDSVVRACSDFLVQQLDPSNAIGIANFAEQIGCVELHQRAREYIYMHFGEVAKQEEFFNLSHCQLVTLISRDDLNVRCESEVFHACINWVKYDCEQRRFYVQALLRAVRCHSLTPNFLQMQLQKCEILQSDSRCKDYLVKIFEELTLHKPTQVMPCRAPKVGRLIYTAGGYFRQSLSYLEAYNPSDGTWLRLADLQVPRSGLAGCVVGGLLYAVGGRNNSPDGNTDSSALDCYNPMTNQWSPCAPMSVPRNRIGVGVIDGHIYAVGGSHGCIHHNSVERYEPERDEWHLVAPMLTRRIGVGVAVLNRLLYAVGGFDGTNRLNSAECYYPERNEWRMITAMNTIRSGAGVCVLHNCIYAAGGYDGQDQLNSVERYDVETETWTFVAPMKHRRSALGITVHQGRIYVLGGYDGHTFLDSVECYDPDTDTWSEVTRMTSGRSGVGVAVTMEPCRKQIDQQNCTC

SMILES: COC(=O)/C=C/n1nn[nH]c1=O
EC50 [1]: 60.9 µM
IC50 [2]: 18 µM
inhibition (INH) [3]: Active
Activity [4]: Toxic

SMILES: Cc1ccc(S(=O)(=O)/C=C/n2nnn(C)c2=O)cc1
IC50 [2]: 0.19 µM
inhibition [5]: 82%
inhibition [6]: 74%
Activity ([7]; time 28.0 day): inactive
Activity [8]: Active
inhibition in vivo at 10 mg/kg [9]: 40%

SMILES: COC(=O)/C=C/n1nnn(-c2cccnc2)c1=O
inhibition (INH) [10]: Active
Activity [4]: Non-Toxic
Stability [11]: Unstable

SMILES: COC(=O)/C=C/C(=O)O [MONOMETHYL FUMARATE]
EC50 [1]: 127 µM
IC50 [2]: 18.9 µM

SMILES: COC(=O)/C=C/n1nnn(C)c1=O
inhibition (INH) [12]: Active

SMILES: COC(=O)/C=C/n1cnn(C)c1=O
EC50 [1]: 95.2 µM
IC50 [2]: 29.5 µM

SMILES: COC(=O)/C=C/C(=O)OC [DIMETHYL FUMARATE]
EC50 [1]: 7.93 µM
IC50 [2]: 10.6 µM
Activity [15]: Dose-Dependent Effect
inhibition in vivo at 75 mg/kg [16]: 83%
Activity [17]: Active
Activity [18]: Active

The next lines start with results.

IC50 [2]: 0.3 µM
SMILES: Cn1nnn(/C=C/S(=O)(=O)c2ccccc2)c1=O

IC50 [2]: 2.11 µM
SMILES: Cc1ccc(S(=O)(=O)/C=C/n2cnn(C)c2=O)cc1

IC50 [2]: 2.12 µM
SMILES: Cn1ncn(/C=C/S(=O)(=O)c2ccccc2)c1=O

IC50 [2]: 0.02 µM
SMILES: O=c1n(/C=C/S(=O)(=O)c2ccccc2)nnn1-c1cccnc1

IC50 [2]: 6.92 µM
SMILES: Cc1ccc(S(=O)(=O)/C=C/n2ncn(C)c2=O)cc1

IC50 [2]: 3.49 µM
inhibition [5]: 82%
inhibition [6]: 74%
SMILES: Cn1cnn(/C=C/S(=O)(=O)c2ccccc2)c1=O
inhibition in vivo at 30 mg/kg ([7]; C57BL/6, 672 h, time 28 day): 41%
inhibition in vivo at 60 mg/kg [13]: 89%
Activity [14]: Active
